Data reported in ChEMBL document CHEMBL4819032, “Structure-based design of highly selective 2,4,5-trisubstituted pyrimidine CDK9 inhibitors as anti-cancer agents” (Eur J Med Chem, 2021).
Calls of active or inactive are those of the source. The rule behind the calls is not given here.

How the values were obtained:
CDK9/cyclin T1 = CDK9/cyclin T1 (Homo sapiens, UniProt P50750); assay: Inhibition of recombinant human full length CDK9/Cyclin T1 using KTFCGTPEYLAPEVRREPRILSEEEQEMFRDFDYIADWC as substrate incubated for 40 mins in presence of [gamma-33P]-ATP by scintillation counting method; assay type: protein-complex assay
In short: (§1)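 Radiometric kinase assay with ATP at each kinase's Km(app). IC50 values come from 10-point dose-response curves, and apparent Ki is calculated from IC50 and the kinase's Km(ATP).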

HCT-116 [1] = assay: Growth inhibition of human HCT-116 cells after 48 hrs by MTT assay; assay type: functional
[2] = target: Cyclin-dependent kinase 1/cyclin B1 (Homo sapiens, UniProt P06493); assay: Inhibition of recombinant human full length CDK1/Cyclin B using histone H1 as substrate incubated for 40 mins in presence of [gamma-33P]-ATP by scintillation counting method; assay type: protein-complex assay; in short: as §1
[3] = system: Aurora kinase A (Homo sapiens), O14965 [UNDEFINED MUTATION]; assay: Inhibition of recombinant human full length Aurora-A I31F mutant using LRRASLG as substrate incubated for 40 mins by scintillation counting method
In short: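 The 60-kinase diversity panel was run as a radiometric assay with ATP at each kinase's Km(app). Compound was tested at one fixed concentration across all kinases.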

A549 = assay: Growth inhibition of human A549 cells after 48 hrs by MTT assay; assay type: functional
A2780 [4] = assay: Induction of apoptosis in human A2780 cells assessed as viable cells at 2 uM after 24 hrs by Annexin V-FITC/PI staining based flow cytometric analysis (reference value: 92%); assay type: functional; details: read-out: Activity
In short: (§2)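 A2780 cells cultured 24 h in medium alone or with varying inhibitor concentrations, then stained with FITC-annexin V/PI per kit protocol and analysed by flow cytometry. Run in triplicate and repeated at least twice; significance by one-way ANOVA, p < 0.01.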

A2780 [5] = assay: Induction of apoptosis in human A2780 cells assessed as early apoptotic cells at 5 uM after 24 hrs by Annexin V-FITC/PI staining based flow cytometric analysis (reference value: 1.6%); assay type: functional; in short: as §2
A2780 [6] = assay: Induction of apoptosis in human A2780 cells assessed as necrotic cells at 5 uM after 24 hrs by Annexin V-FITC/PI staining based flow cytometric analysis (reference value: 3.6%); assay type: functional; in short: as §2
A2780 [7] = assay: Induction of cell cycle arrest in human A2780 cells assessed as accumulation at pre-G1 phase at 0.5 uM after 24 hrs by propidium iodide staining based flow cytometric analysis (reference value: 1.2%); assay type: functional
A2780 [8] = assay: Induction of cell cycle arrest in human A2780 cells assessed as accumulation at S phase at 5 uM after 24 hrs by propidium iodide staining based flow cytometric analysis (reference value: 20%); assay type: functional
In short: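 4 × 10⁵ A2780 cells cultured 24 h in medium alone or with varying inhibitor concentrations, harvested into hypotonic fluorochrome solution (0.1% sodium citrate, 0.1% Triton X-100, propidium iodide, 100 ug/ml RNase A), and DNA content analysed by flow cytometry. Representative of three independent experiments.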

A2780 [9] = assay: Induction of apoptosis in human A2780 cells assessed as reduction in Mcl-1 protein expression at 5 uM after 6 to 12 hrs by Western blot analysis; assay type: functional, cell-based; details: time 6-12 hrs
In short: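 A2780 cells treated for 6 or 12 h, then lysates analysed by Western blotting.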

A2780 [10] = assay: Induction of apoptosis in human A2780 cells assessed as reduction in XIAP protein expression after 24 hrs by Western blot analysis; assay type: functional, cell-based; details: dose 0.5-5 µM
In short: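 A2780 cells treated for 24 h over a concentration series, then lysates analysed by Western blotting.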

HCT-116 [11] = assay: Induction of apoptosis in human HCT-116 cells assessed as reduction in XIAP protein expression after 24 hrs by Western blot analysis; assay type: functional, cell-based; details: dose 0.5-5 µM

Aurora kinase A (Homo sapiens), O14965 [UNDEFINED MUTATION], sequence (O14965 whole entry, looked up, stated change not applied): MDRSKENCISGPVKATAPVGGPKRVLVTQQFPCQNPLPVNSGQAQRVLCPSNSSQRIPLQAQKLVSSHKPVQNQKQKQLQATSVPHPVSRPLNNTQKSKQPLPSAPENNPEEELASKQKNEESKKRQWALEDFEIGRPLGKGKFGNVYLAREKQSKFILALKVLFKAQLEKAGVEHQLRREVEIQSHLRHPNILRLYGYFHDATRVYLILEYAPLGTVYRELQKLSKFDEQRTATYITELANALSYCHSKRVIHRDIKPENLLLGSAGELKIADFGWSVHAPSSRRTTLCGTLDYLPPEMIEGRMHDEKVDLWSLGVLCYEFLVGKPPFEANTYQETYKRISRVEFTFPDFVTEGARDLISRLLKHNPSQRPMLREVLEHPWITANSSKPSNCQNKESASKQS
Cyclin-dependent kinase 1/cyclin B1, sequence (P06493 whole entry): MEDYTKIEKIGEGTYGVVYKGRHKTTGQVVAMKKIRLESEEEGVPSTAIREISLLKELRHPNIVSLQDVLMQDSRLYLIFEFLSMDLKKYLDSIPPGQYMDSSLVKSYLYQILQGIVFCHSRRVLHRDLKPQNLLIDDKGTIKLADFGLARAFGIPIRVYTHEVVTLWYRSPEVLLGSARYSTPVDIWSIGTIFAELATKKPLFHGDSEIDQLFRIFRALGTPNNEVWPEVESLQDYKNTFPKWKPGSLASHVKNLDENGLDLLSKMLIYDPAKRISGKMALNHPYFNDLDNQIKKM
Cyclin-dependent kinase 1/cyclin B1, sequence (P14635 whole entry, further chain): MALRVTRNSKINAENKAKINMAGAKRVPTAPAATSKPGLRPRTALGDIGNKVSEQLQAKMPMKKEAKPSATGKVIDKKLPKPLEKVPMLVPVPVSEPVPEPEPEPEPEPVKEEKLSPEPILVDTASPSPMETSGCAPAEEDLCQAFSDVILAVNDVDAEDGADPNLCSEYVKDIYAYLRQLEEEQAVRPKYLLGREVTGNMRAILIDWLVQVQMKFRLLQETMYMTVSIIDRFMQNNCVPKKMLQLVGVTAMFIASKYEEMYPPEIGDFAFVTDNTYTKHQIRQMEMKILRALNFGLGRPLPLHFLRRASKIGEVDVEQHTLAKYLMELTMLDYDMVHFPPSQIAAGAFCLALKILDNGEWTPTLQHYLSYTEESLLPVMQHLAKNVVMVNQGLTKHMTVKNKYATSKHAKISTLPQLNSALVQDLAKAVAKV
CDK9/cyclin T1, sequence (O60563 whole entry): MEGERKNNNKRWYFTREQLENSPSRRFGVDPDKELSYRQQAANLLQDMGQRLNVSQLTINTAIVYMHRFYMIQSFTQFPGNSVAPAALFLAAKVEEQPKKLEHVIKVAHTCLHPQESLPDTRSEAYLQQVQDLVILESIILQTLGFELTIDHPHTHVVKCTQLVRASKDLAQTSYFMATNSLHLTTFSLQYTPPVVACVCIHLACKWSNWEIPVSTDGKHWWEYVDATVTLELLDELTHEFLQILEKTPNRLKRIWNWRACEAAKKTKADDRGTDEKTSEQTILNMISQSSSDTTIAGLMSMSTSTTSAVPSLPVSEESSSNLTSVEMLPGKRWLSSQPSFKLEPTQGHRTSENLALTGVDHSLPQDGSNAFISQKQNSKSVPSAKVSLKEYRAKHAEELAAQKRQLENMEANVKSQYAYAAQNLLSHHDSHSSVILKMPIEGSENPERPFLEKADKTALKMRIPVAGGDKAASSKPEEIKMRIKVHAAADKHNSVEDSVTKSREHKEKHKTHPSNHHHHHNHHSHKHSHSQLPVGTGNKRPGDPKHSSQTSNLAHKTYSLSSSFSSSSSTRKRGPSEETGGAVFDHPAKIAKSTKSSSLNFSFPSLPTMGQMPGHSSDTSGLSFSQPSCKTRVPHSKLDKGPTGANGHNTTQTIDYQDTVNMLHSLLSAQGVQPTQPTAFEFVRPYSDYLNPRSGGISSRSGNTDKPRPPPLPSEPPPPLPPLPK
CDK9/cyclin T1, sequence (P50750 whole entry): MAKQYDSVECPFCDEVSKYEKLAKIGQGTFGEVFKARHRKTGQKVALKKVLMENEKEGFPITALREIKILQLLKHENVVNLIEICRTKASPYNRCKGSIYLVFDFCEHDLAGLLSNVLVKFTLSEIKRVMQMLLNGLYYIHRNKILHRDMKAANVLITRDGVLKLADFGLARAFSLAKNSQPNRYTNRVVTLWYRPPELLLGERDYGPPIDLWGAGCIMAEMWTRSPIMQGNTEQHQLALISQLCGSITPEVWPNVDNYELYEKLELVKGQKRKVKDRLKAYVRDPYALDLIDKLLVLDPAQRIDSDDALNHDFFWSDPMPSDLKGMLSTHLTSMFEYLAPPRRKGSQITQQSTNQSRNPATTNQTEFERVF

## CNc1nc(C)c(-c2nc(Nc3cccc(N4CCN5CCC4CC5)c3)ncc2C)s1
CDK9/cyclin T1
  Ki: 10 nM
HCT-116 [1]
  GI50: 1070 nM
[2]
  Ki: 1170 nM
[3]
  inhibition: Active
A549
  GI50: 1540 nM
A2780 [4]
  viability at 2 µM: 67.9%
A2780 [5]
  Activity: 24.65%
A2780 [6]
  Activity: 5.6%
A2780 [7]
  Activity: 2%
A2780 [8]
  Activity: 10.8%
A2780 [9]
  Activity: Active
A2780 [10]
  Activity: Dose-Dependent Effect
HCT-116 [11]
  Activity: Dose-Dependent Effect
